The text below walks through data of ChEMBL document CHEMBL4811308, “Design, synthesis and broad spectrum antibreast cancer activity of diarylindoles via induction of apoptosis in aggressive breast cancer cells” (Bioorg Med Chem, 2021).

Holding throughout (assay type): organism-based
Data set [1] is described as follows: Acute toxicity in Swiss albino mouse assessed as RBC level at 5 mg/kg, po administered once and observed for 7 days (reference value: 9.21 +/- 0.32 /mm3). The following applies: in vivo, 168 h, time 7 day.
Data set [2] is described as follows: Acute toxicity in Swiss albino mouse assessed as relative brain weight at 5 to 300 mg/kg, po administered once and observed for 7 days. The settings on record: in vivo, 168 h, dose 5-300 mg/kg, time 7 day. The method in brief: (§1)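 Acute oral toxicity per OECD guideline 423; mice 20–25 g, 3 male + 3 female per group, acclimatized 7 days at 22 ± 5 °C, 12 h light/dark. Compound dissolved in minimal DMSO, diluted in 0.7% CMC, single oral dose of 5, 50 or 300 mg/kg; controls given vehicle only. Clinical signs checked hourly on dosing day, then daily. Samples and body weights taken on day 7.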

Data set [3] is described as follows: Acute toxicity in Swiss albino mouse assessed as albumin at 50 mg/kg, po administered once and observed for 7 days (reference value: 1.62 +/- 0.09 g/dl). The settings on record: in vivo, 168 h, time 7 day.
Data set [4] in a line: Acute toxicity in Swiss albino mouse assessed as body weight at 5 mg/kg, po administered once and observed for 7 days (reference value: 22.75 +/- 0.93 gm). The settings on record: in vivo, 168 h, time 7 day.
The nature of data set [5]: Acute toxicity in Swiss albino mouse assessed as RBC level at 50 mg/kg, po administered once and observed for 7 days (reference value: 9.21 +/- 0.32 /mm3). The settings on record: in vivo, 168 h, time 7 day.
A short description of data set [6]: Acute toxicity in Swiss albino mouse assessed as albumin at 300 mg/kg, po administered once and observed for 7 days (reference value: 1.62 +/- 0.09 g/dl). The following applies: in vivo, 168 h, time 7 day.
The nature of data set [7]: Acute toxicity in Swiss albino mouse assessed as protein level at 50 mg/kg, po administered once and observed for 7 days (reference value: 2.01 +/- 0.11 mg/ml). The settings on record: in vivo, 168 h, time 7 day.
The nature of data set [8]: Acute toxicity in Swiss albino mouse assessed as WBC level at 50 mg/kg, po administered once and observed for 7 days (reference value: 8.55 +/- 2.71 /mm3). The settings on record: in vivo, 168 h, time 7 day.
Data set [9] in a line: Acute toxicity in Swiss albino mouse assessed as absolute brain weight at 5 to 300 mg/kg, po administered once and observed for 7 days. The settings on record: in vivo, 168 h, dose 5-300 mg/kg, time 7 day. The method in brief:
as §1

A short description of data set [10]: Acute toxicity in Swiss albino mouse assessed as triglyceride level at 300 mg/kg, po administered once and observed for 7 days (reference value: 81.12 +/- 7.75 mg/dl). The settings on record: in vivo, 168 h, time 7 day.
Data set [11] is described as follows: Acute toxicity in Swiss albino mouse assessed as absolute liver weight at 5 to 300 mg/kg, po administered once and observed for 7 days. The following applies: in vivo, 168 h, dose 5-300 mg/kg, time 7 day. The method in brief:
as §1

The nature of data set [12]: Acute toxicity in Swiss albino mouse assessed as creatinine level at 300 mg/kg, po administered once and observed for 7 days (reference value: 0.11 +/- 0.03 mg/dL). The settings on record: in vivo, 168 h, time 7 day.
Data set [13] can be described thus: Acute toxicity in Swiss albino mouse assessed as relative lungs weight at 5 to 300 mg/kg, po administered once and observed for 7 days. The following applies: in vivo, 168 h, dose 5-300 mg/kg, time 7 day. The method in brief:
as §1

The nature of data set [14]: Acute toxicity in Swiss albino mouse assessed as triglyceride level at 50 mg/kg, po administered once and observed for 7 days (reference value: 81.12 +/- 7.75 mg/dl). The settings on record: in vivo, 168 h, time 7 day.
Data set [15] can be described thus: Acute toxicity in Swiss albino mouse assessed as relative spleen weight at 5 to 300 mg/kg, po administered once and observed for 7 days. The following applies: in vivo, 168 h, dose 5-300 mg/kg, time 7 day. The method in brief: as §1
Data set [16] can be described thus: Acute toxicity in Swiss albino mouse assessed as relative kidney weight at 5 to 300 mg/kg, po administered once and observed for 7 days. The following applies: in vivo, 168 h, dose 5-300 mg/kg, time 7 day. The method in brief:
as §1

Data set [17] is described as follows: Acute toxicity in Swiss albino mouse assessed as SGPT level at 50 mg/kg, po administered once and observed for 7 days (reference value: 12.65 +/- 2.98 U/L). The settings on record: in vivo, 168 h, time 7 day.
Data set [18] can be described thus: Acute toxicity in Swiss albino mouse assessed as albumin at 5 mg/kg, po administered once and observed for 7 days (reference value: 1.62 +/- 0.09 g/dl). The settings on record: in vivo, 168 h, time 7 day.
Data set [19] in a line: Acute toxicity in Swiss albino mouse assessed as effect on gait at 5 to 300 mg/kg, po administered once and observed for 7 days. The following applies: in vivo, 168 h, dose 5-300 mg/kg, time 7 day. The essentials: as §1

With `COc1ccc2c(c1)c(Cc1ccc(OCCN(C)C)cc1)c(-c1cc(OC)c(OC)c(OC)c1)n2Cc1ccc(OCCN(C)C)cc1`, the Activity is 9.67 million/mm3 in data set [1]; “Non-Toxic” in data set [2]; 1.43 g/dL in data set [3]; 21.71 g in data set [4]; 8.72 million/mm3 in [5]; 1.94 g/dL in [6]. The Activity is 1.48 mg/mL in data set [7]; 4.86 thousands/mm3 in [8]; “Non-Toxic” in [9]; 91.2 mg/dL in data set [10]; “Non-Toxic” in [11]; 0.15 mg/dL in data set [12]. Further, the Activity entry in data set [13] was “Non-Toxic”; in [14], 91.7 mg/dL; in data set [15] it was “Non-Toxic”; in data set [16] it was “Non-Toxic”; in data set [17], 15.07 U/L; in [18], 1.52 g/dL. Moreover, in data set [19], the Activity entry is recorded as “Non-Toxic”.

For `COc1ccc2c(c1)c(Cc1ccc(OC(C)CN(C)C)cc1)c(-c1cc(OC)c(OC)c(OC)c1)n2Cc1ccc(OC(C)CN(C)C)cc1` (stereo not drawn), the Activity in data set [1] was 9.12 million/mm3; in data set [2], “Non-Toxic”; in data set [3], 1.29 g/dL; in data set [4] it was 21.6 g; in data set [5] it was 8.67 million/mm3; in [6], 1.53 g/dL. In addition, the Activity in [7] is 1.28 mg/mL; in [8] it was 7.5 thousands/mm3; in [9] it was “Non-Toxic”; in [10] it was 86.58 mg/dL; in data set [11], “Non-Toxic”; in data set [12], 0.14 mg/dL. Also, the Activity result in [13] is “Non-Toxic”; in [14] it was 83.99 mg/dL; in data set [15], “Non-Toxic”; in [16], “Non-Toxic”; in data set [17], 18.69 U/L; in data set [18], 1.48 g/dL. Also, the Activity entry in [19] is recorded as “Non-Toxic”.
